# HTRA1 inh: HTRA1 (human) protease inhibition; Q92743; recombinant HTRA1, FP-rhodamine activity-based probe, fluorescence polarization; inhibition, % at 5.96 µM; 340,000 compounds, 0.5% hits; in the data active = inhibition above about 36%;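 also: 0% = enzyme with DMSO and 100% = wells lacking enzyme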
# Target sequence (Q92743 whole entry, looked up): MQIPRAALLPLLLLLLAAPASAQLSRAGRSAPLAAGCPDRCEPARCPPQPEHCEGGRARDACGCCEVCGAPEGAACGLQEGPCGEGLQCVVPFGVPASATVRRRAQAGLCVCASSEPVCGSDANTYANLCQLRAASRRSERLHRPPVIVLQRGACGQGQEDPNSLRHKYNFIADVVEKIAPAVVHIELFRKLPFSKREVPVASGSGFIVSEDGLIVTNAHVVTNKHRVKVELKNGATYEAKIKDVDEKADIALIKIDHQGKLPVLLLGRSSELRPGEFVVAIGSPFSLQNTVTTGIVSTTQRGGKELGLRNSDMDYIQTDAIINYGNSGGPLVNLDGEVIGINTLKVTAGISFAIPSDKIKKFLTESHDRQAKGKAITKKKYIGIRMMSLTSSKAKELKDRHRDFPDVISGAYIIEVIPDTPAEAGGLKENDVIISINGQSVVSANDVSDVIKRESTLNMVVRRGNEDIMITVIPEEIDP
# SIAE primary: inhibitors of human sialic acid acetylesterase SIAE; Q9HAT2; SIAE FP-Rh probe binding, fluorescence polarization; inhibition, % at 9.66 µM; 370,000 compounds, 0.69% hits;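 active = inhibition above a cutoff: mean of compounds within the control limits plus 3 SD of those, cut at about 17% in these data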;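 also: 0% = plate median of compound wells and 100% = probe without SIAE protein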
# RBBP9 inh: blocks human serine hydrolase RBBP9 | recombinant RBBP9, FP-Rh probe fluorescence polarization | inhibition, % at 7.94 µM | 220,000 compounds, 0.2% hits | O75884;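 active = inhibition above the campaign mean of all tested compounds plus 3 SD, cut at about 14% in these data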;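 also: plate controls were DMSO wells with RBBP9 for no effect and wells lacking RBBP9 protein for full effect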
# Target sequence (O75884 whole entry, looked up): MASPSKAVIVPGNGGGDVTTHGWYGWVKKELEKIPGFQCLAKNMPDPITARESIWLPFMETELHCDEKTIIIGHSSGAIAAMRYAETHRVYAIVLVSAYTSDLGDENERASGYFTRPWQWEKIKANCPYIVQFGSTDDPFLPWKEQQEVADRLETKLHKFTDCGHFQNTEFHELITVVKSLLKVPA
#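 Test system: recombinant human RBBP9. Quantity: 2.5 µM RBBP9 dispensing solution, before mixing. Detection: FP readout at 525/598 nm. Reagent: Serine-hydrolase probe FP-Rh, 375 nM pre-mixing. Measure: % inhibition. Control set: DMSO-treated enzyme wells and wells lacking RBBP9. Buffer or medium: Tris-NaCl-Pluronic buffer, pH 8.0. Times: preincubation 30 min plus labeling 45 min at 25 °C.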
# ABHD4 inh: inhibits mouse alpha/beta hydrolase domain 4; 370,000 compounds, 0.54% hits; purified mABHD4, FP-Rh probe fluorescence polarization; inhibition, % at 8.92 µM;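 active = inhibition exceeding the mean over every tested compound plus 3 SD, cut at about 30% in these data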;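 also: 0% = plate median of compound wells and 100% = S159A mutant with DMSO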
#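 system = mouse ABHD4 enzyme, wild type | medium = HEPES pH 7.0, NaCl, Pluronic buffer | also added = FP-Rh probe | incubation = Enzyme–compound pre-incubation 45 min, then probe 60 min, both 25 °C | technique = fluorescence polarization, excitation 525 nm, emission 598 nm, BODIPY TMR filters | controls = S159A mutant high control, sample median low control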
# RBBP9 inh conf: human RBBP9 inhibition, confirmation; shares compounds with RBBP9 inh; recombinant RBBP9, FP-Rh probe fluorescence polarization; inhibition, % at 7.94 µM; 410 compounds, 36% hits;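 active = inhibition above the hit cutoff derived for the primary screen, cut at about 15% in these data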;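 also: 0% = RBBP9 with DMSO and 100% = wells lacking RBBP9 protein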
# HTRA1 conf: HTRA1 (human) inhibition, confirmation; shares compounds with HTRA1 inh; recombinant HTRA1, FP-rhodamine activity-based probe, fluorescence polarization; inhibition, % at 5.96 µM; 1,600 compounds, 66% hits;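 active = mean inhibition over three repeats above a set limit taken from the earlier primary screen, cut at about 37% in these data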;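 also: 0% = HTRA1 with DMSO and 100% = wells lacking HTRA1; inhibitors block probe binding so polarization drops and inhibition rises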
# SIAE confirm: human SIAE inhibition, confirmation; shares compounds with SIAE primary; SIAE FP-Rh activity-based probe, fluorescence polarization; inhibition, % at 9.66 µM; 2,300 compounds, 13% hits;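 active = mean inhibition of the replicates above the hit cutoff set in the primary screen, cut at about 17% in these data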;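 also: 0% = SIAE with DMSO and probe and 100% = probe without SIAE; inhibitors lower polarization as more probe stays unbound to SIAE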
# * marks the source's active call; other numbers are inactive results; . = no result shown. An excerpt weighted towards active compounds, which were near 1.4% of everything screened.
SMILES,HTRA1 inh,SIAE primary,RBBP9 inh,ABHD4 inh,HTRA1 conf,others
CSc1nc(Cl)cc(=O)[nH]1,6,-4,15*,0,.,RBBP9 inh conf=1
CC(=O)NC(c1ccc2ccccc2c1)c1ccc2cccnc2c1O (configuration not stated),52*,27*,.,22,68*,SIAE confirm=27*
O=C1C=CC2=C3c4cc(O)c(O)cc4CC3(O)COC2=C1O (configuration not stated),45*,28*,.,26,44*,SIAE confirm=4
COc1cc(C2Nc3cccc4cccc(c34)N2)cc(OC)c1OC(C)=O,14,5,2,20,.,
COC[C@H]1CCCN1c1ccc2c(c1)OCCCN(C1CC1)S2(=O)=O,.,-1,.,3,.,
Cc1ccc(C(C)C)c(OCc2ccc(C(=O)N/N=C/c3cccc(O)c3O)cc2)c1,83*,28*,-18,12,78*,SIAE confirm=-1
CC1(c2nnnn2-c2ccc(F)cc2)CCCC(=O)N1CCc1c[nH]c2ccccc12 (configuration not stated),.,1,.,-1,.,
Cc1ccc(C(C)C)c(OCc2ccc(C(=O)N/N=C/c3ccc(O)c(O)c3)cc2)c1,63*,26*,-19,18,56*,SIAE confirm=-14
CCCS(=O)(=O)NC(=O)C1(C)CCCN(C(=O)c2ccc(C#N)cc2)C1 (configuration not stated),.,-1,.,-3,.,
CCOC(=O)c1nc(Nc2ccc(Nc3ccccc3)cc2)c2ccccc2n1,46*,22*,2,21,60*,SIAE confirm=3
Cc1cc[n+](CC(=O)Nc2cc(C(F)(F)F)ccc2Cl)cc1,0,2,18*,-3,.,RBBP9 inh conf=4
COCCNC(=S)N(C)[C@H]1C[C@H]2c3[nH]c4c(-c5ccccc5)cccc4c3CCN2C[C@H]1[C@H](C)O,.,-4,.,9,.,
Cc1nc2ccc(N)cc2s1,-3,9,2,3,.,
CCOc1ccc(-n2c(SCC(=O)Nc3ccc4c(c3)OCCO4)nnc2-c2ccncc2)cc1,.,-2,.,-3,.,
COCc1[nH]nc2c1C(c1ccc3c(c1)OCO3)N(Cc1ccccc1)C2=O (configuration not stated),.,1,.,-3,.,
O=c1[nH]c2ccc(Cl)cc2c(O)c1Cc1ccccc1,3,9,-7,-3,.,
N#CC(C#N)=C1C=C2C=C(N3CCCCCC3)CCC2CC1 (configuration not stated),52*,28*,1,-10,35,SIAE confirm=22*
COc1cc(-c2csc(N3CCOCC3)n2)cc(OC)c1OC,6,1,-5,6,.,
O=C(O)C1Nc2c(O)cc(Cl)c([N+](=O)[O-])c2C2C=CCC12 (configuration not stated),66*,53*,7,61*,63*,
Oc1ccc(CN2CCCCC2)c2cccnc12,20,-3,-4,12,.,
Nc1cc(N)cc(-c2nc3ccccc3[nH]2)c1,47*,31*,1,12,21,SIAE confirm=5
O=C(NN=Cc1cccc(OCc2ccccc2)c1)c1cc(-c2ccc(Cl)cc2)n[nH]1,.,-129,.,-69,.,
O=C(N/N=C/c1c(O)ccc2ccccc12)c1ccc(CO)nc1,48*,35*,.,23,46*,SIAE confirm=12
COc1ccccc1C(NC(C)=O)c1cc(Cl)c2cccnc2c1O (configuration not stated),49*,22*,.,6,71*,SIAE confirm=14
O=C(NC1CCCCN(Cc2cccc(Cl)c2)C1=O)c1cccc2nsnc12 (configuration not stated),.,3,.,-4,.,
SMILES,HTRA1 inh,SIAE primary,RBBP9 inh,ABHD4 inh,HTRA1 conf,others
C[C@H](CO)N1C[C@H](C)[C@@H](CN(C)C(=O)Nc2ccc3c(c2)OCCO3)OCc2cnnn2CCCC1=O,11,7,.,-4,.,
COc1ccc(C)cc1Cn1nnc2ccccc21,-2,1,.,-3,.,
CC(=O)NC(c1ccco1)c1cc(Cl)c2ccccc2c1O (configuration not stated),-1,11,.,8,.,
COC(=O)CCCC1=CC2=CC(=O)C(C)(OC(=O)c3cccs3)C(=O)C2=CN1Cc1ccccc1 (configuration not stated),24,2,.,16,.,
CC(Cn1cnc2ccccc21)C(=O)O (configuration not stated),5,-4,15*,-1,.,RBBP9 inh conf=7
CC(=O)NC(c1ccc(Cl)cc1Cl)c1ccc2cccnc2c1O (configuration not stated),73*,20*,.,16,67*,SIAE confirm=16
C=CCOc1ccc(CNc2ccc3[nH]c(=O)[nH]c3c2)cc1OCC,10,7,18*,3,.,RBBP9 inh conf=14*
O=C(N/N=C1/CCSC1)c1cc(Br)ccc1O,45*,10,-16,11,21,
CCCC(=O)NC(c1ccc(N(C)C)cc1)c1c(O)ccc2ccccc12 (configuration not stated),2,14,-2,7,.,
Nc1ccc(C(=O)N/N=C\c2cc(N=Nc3cccc4ccccc34)ccc2O)cc1,56*,36*,-4,16,91*,SIAE confirm=19*
c1ccc(Cn2ccc3ccc(-c4ccc5ccn(Cc6cccc(-c7ccsc7)c6)c5c4)cc32)cc1,.,-7,.,-2,.,
CCCCOCCCNC(=O)C[C@@H]1C[C@@]2(C(=O)OCC)CCCC=C2N(Cc2ccc3c(c2)OCO3)C1=O,.,-3,.,-13,.,
CC(N=Cc1cccc(O)c1O)c1ccccc1 (configuration not stated),66*,.,-11,.,100*,
O=Nc1c(O)[nH]c2ccc(Cl)cc12,14,28*,15*,3,.,RBBP9 inh conf=29*;SIAE confirm=25*
CCOc1cc(NCc2ccccc2)c2ncn(C(C)C)c2c1,10,3,.,20,.,
O=C(Oc1cccc([N+](=O)[O-])c1)N1CCCCC1,1,-9,16*,-7,.,RBBP9 inh conf=2
CC1CCc2nc(/C(C#N)=C/c3ccncc3)sc2C1 (configuration not stated),2,-6,-10,-8,.,
CCN1Cc2nnn(Cc3ccccc3)c2-c2cc(N3CCCC3)ccc2S1(=O)=O,.,3,.,23,.,
COC(=O)c1ccccc1-c1ccc(/C=N/NC(=O)c2cc3ccccc3o2)o1,-51,-23,-25,-24,.,
Cc1ccc2c(c1)c1c3n2CCCNC3CCC1 (configuration not stated),13,10,-2,1,.,
Nc1nc(-c2ccco2)c(-c2ccco2)s1,20,6,17*,29,.,RBBP9 inh conf=10
CCCCC(=O)NC(c1ccc(N(CC)CC)cc1)c1ccc2cccnc2c1O (configuration not stated),60*,18*,.,14,66*,SIAE confirm=15
COc1ccccc1NC(=O)c1cc2cc(Br)ccc2cc1O,26,43*,19*,1,.,RBBP9 inh conf=30*;SIAE confirm=-3
O=C(/C=N/O)Nc1ccc2sc3ccccc3c2c1,-7,61*,53*,-8,.,RBBP9 inh conf=72*;SIAE confirm=50*
COc1cc2c(cc1NC(=O)CSc1nnc(-c3ccccc3C)n1Cc1ccco1)oc1ccccc12,.,-16,.,-19,.,
COc1cccc(CO[C@H]2C=C[C@@H](c3ccccc3)O[C@@H]2CO)c1,.,2,.,-1,.,
CC(=O)OC(C)C1C2=C(C(=O)CC1(C)O)C(=O)c1c(ccc(-c3ccc4c(c3O)C(=O)C3=C(C4=O)C(C(C)OC(C)=O)C(C)(O)CC3=O)c1O)C2=O (configuration not stated),48*,1,.,47*,87*,
O=C(N/N=C/c1ccc(O)c(O)c1)c1cc(-c2ccccc2)nc2ccccc12,63*,19*,.,22,76*,SIAE confirm=-13
O=C(/C=C/c1ccc(O)c(O)c1)c1ccc(S(=O)(=O)N2CCCCCC2)cc1,55*,45*,-22,25,56*,SIAE confirm=-2
